The results in this text go back to ChEMBL document CHEMBL3621200, “Toward the discovery of dual HCMV-VZV inhibitors: Synthesis, structure activity relationship analysis, and cytotoxicity studies of long chained 2-uracil-3-yl-N-(4-phenoxyphenyl)acetamides” (Bioorg Med Chem, 2015).

Each structure is given as a SMILES string. Active and inactive are the calls of the source. No cut-off for these calls is given here.

One series has as its system HEL. In words: Cytotoxicity against human cytomegalovirus infected HEL cells assessed as cell growth inhibition incubated for 3 days by coulter counter method. Format: cell-based. The settings on record: 72 h. The gist of the method:
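HEL cells were seeded at 5 × 10^3 cells/well and left to adhere and proliferate for 24 h, then compound-containing medium was added. After 3 days at 37 °C, cells were counted with a Coulter counter.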

For series [1], the system named is Human herpesvirus 2 strain G. The series is described as follows: Antiviral activity against HSV2 G Lyons. Format: functional, organism-based.
In series [2] the test system is Vesicular stomatitis virus. In words: Antiviral activity against Vesicular stomatitis virus. Format: functional, organism-based. The gist of the method:
(§1)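 Confluent cell monolayers (HEL, Vero, HeLa or MDCK) in 96-well plates were infected with 100 CCID50 of virus in the presence of varying compound concentrations. Cytopathicity was scored once it reached completion in untreated infected controls.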

Series [3] has as its system Human betaherpesvirus 5. In words: Antiviral activity against human cytomegalovirus Davis infected in HEL cells assessed as reduction in viral plaque formation. Format: functional, organism-based. The settings on record: Human betaherpesvirus 5, Davis. The method in brief:
(§2)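 Confluent HEL fibroblasts were infected with 100 PFU of HCMV in the presence of varying compound concentrations. Plaques were counted once plaque formation was complete in untreated infected controls.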

Series [4] relates to Mammalian orthoreovirus 1. In words: Antiviral activity against Reovirus 1. Format: functional.
A further series relates to Influenza A virus H3N2. The series is described as follows: Antiviral activity against Influenza A virus H3N2. The class given is functional, organism-based. The method in brief: as §1
Series [5] has as its system Human betaherpesvirus 5. The series is described as follows: Antiviral activity against human cytomegalovirus AD169 infected in HEL cells assessed as reduction in viral plaque formation. Format: functional, organism-based. As to conditions: Human betaherpesvirus 5, AD169, HEL. The gist of the method:
as §2

Series [6] in a line: Cytotoxicity against Varicella zoster virus infected HEL cells assessed as alteration of cell morphology incubated for 3 days by microscopy. The settings on record: human, HEL cells infected with Varicella zoster virus. The class given is cell-based. The gist of the method: (§3)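 Cytotoxicity was given as the minimum cytotoxic concentration (MCC): the compound concentration causing a microscopically detectable change in HEL cell morphology.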

Another series has as its system Influenza B virus. In words: Antiviral activity against Influenza B virus. The class given is functional, organism-based. The method in brief:
as §1

In the next series the test system is Feline coronavirus. In words: Antiviral activity against Feline coronavirus. Format: functional, organism-based.
In series [7] the test system is Human immunodeficiency virus 2. In words: Antiviral activity against HIV2 ROD infected in human CEM cells assessed as reduction in virus- induced cytopathicity incubated for 4 to 5 days by microscopy based virus syncytium formation assay. Format: functional, organism-based. As to conditions: ISOLATE ROD, CCRF-CEM. The method in brief: (§4)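 CEM cells at ~3 × 10^5 cells/mL, infected with 100 CCID50 of HIV per mL in the presence of compound dilutions. Incubated 4–5 days at 37 °C in humidified CO2. Syncytium (giant cell) formation scored by microscopy.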
Background: Damage to the host cells serves as the signal in cytopathic effect assays.

Another series relates to Human alphaherpesvirus 1. The series is described as follows: Antiviral activity against HSV1 KOS. The class given is functional, organism-based. The method in brief: (§5)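 Confluent cell monolayers in 96-well plates were inoculated with 100 CCID50 of virus together with varying compound concentrations. Cytopathicity was scored once it reached completion in untreated infected controls.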

Series [8] is described as follows: Cytotoxicity against human cytomegalovirus infected HEL cells assessed as alteration of cell morphology incubated for 3 days by microscopy. The class given is cell-based. The settings on record: HEL cells infected with human cytomegalovirus. The gist of the method:
as §3

Series [9] relates to Human immunodeficiency virus 1. The series is described as follows: Antiviral activity against HIV1 3B infected in human CEM cells assessed as reduction in virus- induced cytopathicity incubated for 4 to 5 days by microscopy based virus syncytium formation assay. Format: functional, organism-based. The settings on record: CCRF-CEM. The gist of the method:
as §4

The next series relates to Coxsackievirus B4. The series is described as follows: Antiviral activity against Human coxsackievirus B4. Format: functional, organism-based.
Another series deals with Human respirovirus 3. The series is described as follows: Antiviral activity against Parainfluenza 3 virus. The class given is functional, organism-based.
For a further series, the system named is Sindbis virus. In words: Antiviral activity against Sindbis virus. The class given is functional, organism-based.
The test system of a further series is Human alphaherpesvirus 2. In words: Antiviral activity against HSV2 Lyons. Format: functional, organism-based. The method in brief:
as §5

For the next series, the system named is Vaccinia virus. The series is described as follows: Antiviral activity against Vaccinia virus Lederle. Format: functional, organism-based. The settings on record: Orthopoxvirus vaccinia. The gist of the method: as §1
The next series deals with Punta Toro virus. In words: Antiviral activity against Punta Toro virus. Format: functional, organism-based.
Another series has as its system Influenza A virus. The series is described as follows: Antiviral activity against Influenza A virus H1N1. The class given is functional, organism-based. The gist of the method: as §1

Take `O=C(Cn1c(=O)ccn(CCCCCOc2cccc(Br)c2)c1=O)Nc1ccc(Oc2ccccc2)cc1`: in the series with HEL, the CC50 (usually the concentration that lowers cell viability or growth by half) is 6.3 µM. Besides, the inhibition result (in series [1]; in [2]; in series [4]; in the series on Influenza A virus H3N2; in the series on Influenza B virus; in the series on Feline coronavirus) was “inactive” throughout. The inhibition result (in series [7]; in the series with Human alphaherpesvirus 1; in series [9]; in the series on Coxsackievirus B4; in the series with Human respirovirus 3; in the series with Sindbis virus) was “inactive” each time. Further, the inhibition entry in the series on Human alphaherpesvirus 2, in the series on Vaccinia virus, in the series on Punta Toro virus and with Influenza A virus was “inactive” each time. Moreover, the half-maximal effective concentration (EC50) – broadly, the concentration giving half of the maximal effect – in the series with Human betaherpesvirus 5 [3] was 3.1 µM; in the series with Human betaherpesvirus 5 [5] it was 2 µM. For the same molecule, the MCC at 72 h in series [6] is over 100 µM; in series [8] it was at least 100 µM.
Regarding `O=C(Cn1c(=O)ccn(CCCCOCc2ccc(Br)cc2)c1=O)Nc1ccc(Oc2ccccc2)cc1`, the half-maximal cytotoxic concentration (CC50) in the series on HEL was found to be 4.8 µM. Besides, the inhibition result (in [1]; in series [2]; in series [4]; in the series with Influenza A virus H3N2; with Influenza B virus; in the series on Feline coronavirus) was “inactive” in each case. Besides, the inhibition result (in series [7]; in the series with Human alphaherpesvirus 1; in series [9]; in the series on Coxsackievirus B4; in the series on Human respirovirus 3; in the series with Sindbis virus) was “inactive” in each case. Besides, the inhibition result in the series with Human alphaherpesvirus 2, in the series with Vaccinia virus, with Punta Toro virus and in the series with Influenza A virus was “inactive” in each case. Moreover, the half-maximal effective concentration (EC50) was at least 1.2 µM with Human betaherpesvirus 5 [3] and 1.8 µM with Human betaherpesvirus 5 [5]. In addition, the MCC at 72 h in series [6] is over 100 µM; in series [8], at least 4 µM.
Take `O=C(Cn1c(=O)ccn(CCCCCOc2ccc(Br)cc2)c1=O)Nc1ccc(Cc2ccccc2)cc1`: the 50% cytotoxic concentration (CC50) in the series with HEL came to 8.7 µM. Besides, the inhibition result (in series [1]; in series [2]; in series [4]; with Influenza A virus H3N2; with Influenza B virus; in the series with Feline coronavirus) was “inactive” in each case. The inhibition entry (in [7]; with Human alphaherpesvirus 1; in [9]; in the series with Coxsackievirus B4; in the series on Human respirovirus 3; with Sindbis virus) was “inactive” throughout. Further, the inhibition result in the series on Human alphaherpesvirus 2, with Vaccinia virus, in the series on Punta Toro virus and with Influenza A virus was “inactive” throughout. Moreover, the 50% effective concentration (EC50) was 0.57 µM in the series with Human betaherpesvirus 5 [3] and 0.44 µM in the series with Human betaherpesvirus 5 [5]. Also, the MCC at 72 h is at least 4 µM in [6] and 4 µM in series [8].
